Measured values published in ChEMBL document CHEMBL1158998, “Studies on iridoids of tissue cultures of Penstemon serrulatus: isolation and their antiproliferative properties” (J Nat Prod, 1992).

How the values were obtained:
[1] = Antiproliferative activity against BALB/c mouse splenocytes assessed as inhibition of [3H]thymidine incorporation into DNA at 100 uM after 24 hrs […] relative to control; assay type: cell-based, Splenocyte
In short: (§1)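 Spleens from male BALB/c mice (5–6 weeks) were teased into single cells in RPMI-1640 with 20 mM Hepes (pH 7.35) and checked by trypan blue. After 30 min preincubation, 10^6 cells/ml were held in medium with 15% FCS, with compound dissolved in medium. Incubation was at 37° in air-CO₂ (95:5). [³H]-thymidine (2 μCi/ml) was added after 1 h and the run stopped 24 h later. Read-out is cpm/10^6 cells; % inhibition = [1 − cpm treated/cpm control]×100; Student's t-test.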

[2] = Antiproliferative activity against BALB/c mouse splenocytes assessed as inhibition of [3H]thymidine incorporation into DNA at 10 uM after 24 hrs […] relative to control; assay type: cell-based, Splenocyte; in short: as §1
[3] = Antiproliferative activity against BALB/c mouse splenocytes assessed as inhibition of [3H]thymidine incorporation into DNA at 1 uM after 24 hrs […] relative to control; assay type: cell-based, Splenocyte; in short: as §1
[4] = Antiproliferative activity against Syrian hamster hepatoma cells assessed as inhibition of [3H]thymidine incorporation into DNA at 100 uM after 24 hrs […] relative to control; assay type: functional; details: Mesocricetus auratus
In short: (§2)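 Hepatoma was raised in Syrian hamsters by s.c. Kirkman-Robbins hepatoma pulp. Tumour cells were freed mechanically and with 0.4% collagenase plus 0.2% trypsin (>95% viable). After 30 min preincubation, 0.5×10^6 cells/ml were held in RPMI-1640 with 15% FCS and compound in medium at 37°, air-CO₂ (95:5). [³H]-thymidine (2 μCi/ml) was added at 1 h and incubation ended 24 h later. Read-out is cpm/10^6 cells; % inhibition vs control; Student's t-test.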

[5] = Antiproliferative activity against Syrian hamster hepatoma cells assessed as inhibition of [3H]thymidine incorporation into DNA at 10 uM after 24 hrs […] relative to control; assay type: functional; details: Mesocricetus auratus; in short: as §2

| SMILES | inhibition at 24 h, 100 µM [1] [%] | inhibition at 24 h, 10 µM [2] [%] | inhibition at 24 h, 1 µM [3] [%] | inhibition at 100 µM [4] [%] | inhibition at 10 µM [5] [%] |
| --- | --- | --- | --- | --- | --- |
| CC(C)CC(=O)O[C@@H]1OC=C(CO)[C@@H]2CC=C(CO)[C@@H]12 | 60 | 25 | 15 |  |  |
| C=C1[C@H]2[C@H](OC(=O)CC(C)C)OC=C(CO[C@@H]3O[C@H](CO)[C@@H](O)[C@H](O)[C@H]3O)[C@@H]2C[C@@H]1O | 45 | 16 | 9 | 75 | 18 |
| CC(C)CC(=O)O[C@@H]1OC=C(CO[C@@H]2O[C@H](CO)[C@@H](O)[C@H](O)[C@H]2O)[C@@H]2CC=C(CO)[C@@H]12 | 59 | 24 | 4 | 69 | 12 |
